Only some compounds are listed: those with a hit (about 3% of all), similar ones and a draw of the others.
PLCg1 inh – PLC-gamma1 (human) inhibition, primary screen; purified PLC-gamma1, fluorogenic substrate, fluorescence; inhibition, % at 12.2 µM; actives 0.84% (n = 370,000); in the data active = inhibition above about 9.5%
KLK7 zymogen act – proKLK7 (human) activation, primary screen; AID 652039; purified proKLK7, EDANS-DABCYL substrate fluorescence; 100% is mature enzyme control, 0% vehicle; P49862; activation, % at 7 µM; actives 0.9% (n = 370,000);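 active = activation above the mean of all tested compounds plus 3 SD, computed per campaign excluding outliers beyond control limits, cut at about 13% in these data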
Tn6 DDE FP – disrupts Tn6 cyclic peptide binding to fibrin D-Dimer-E complex; P02675; Fibrin DD(E) TRITC-Tn6 fluorescence polarization displacement; inhibition, % at 8.3 µM; actives 0.21% (n = 370,000);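 active = inhibition above a per-campaign cutoff: mean of compounds within control limits plus 3 SD, cut at about 15% in these data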;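 note: 0% = median of all compound wells on the plate and 100% = blocking peptide control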
Tn7 DDE FP – DD(E)-Tn7 binding inhibition, primary FP screen; AID 720508; FP displacement of FITC-Tn7 peptide from fibrin DD(E); 0% = median of compound wells per plate; P02675; inhibition, % at 8.3 µM; actives 0.13% (n = 370,000);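 active = inhibition above the mean of compounds falling within the control limits plus 3 SD of them, cut at about 14% in these data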;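 note: 0% = plate median of compound wells and 100% = 10 µM Aha-Tn7 peptide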
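Assay system: Fibrin-DD(E) protein isolated from polymerized human fibrin clots; read-out basis: percent inhibition; medium: Tris/NaCl/CaCl2 buffer, pH 7.8; signal: FP measurement; incubation: 10 min plus 3 h, room temperature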
NRP1-CendR mod – NRP-1/CendR interaction modulation | actives 0.85% (n = 360,000) | FAM-RPARPAR peptide binding to NRP-1, fluorescence polarization | AID 602438 | O14786 | inhibition, % at 25 µM;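 active = inhibition or corrected inhibition above about 18%, plus a signal ratio from 0.5 to 1.5, limit read from the data, passing the limit was not always enough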
PLCb3 inh – PLC-beta3 (human) inhibition, primary screen | Purified PLC-beta3, fluorogenic substrate, fluorescence | actives 0.18% (n = 370,000) | inhibition, % at 12.2 µM | AID 720704 | Q01970; in the data active = inhibition above about 11%;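 note: 0% = median of compound wells on plate and 100% = full blocker control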
Target sequence (Q01970 whole entry, looked up): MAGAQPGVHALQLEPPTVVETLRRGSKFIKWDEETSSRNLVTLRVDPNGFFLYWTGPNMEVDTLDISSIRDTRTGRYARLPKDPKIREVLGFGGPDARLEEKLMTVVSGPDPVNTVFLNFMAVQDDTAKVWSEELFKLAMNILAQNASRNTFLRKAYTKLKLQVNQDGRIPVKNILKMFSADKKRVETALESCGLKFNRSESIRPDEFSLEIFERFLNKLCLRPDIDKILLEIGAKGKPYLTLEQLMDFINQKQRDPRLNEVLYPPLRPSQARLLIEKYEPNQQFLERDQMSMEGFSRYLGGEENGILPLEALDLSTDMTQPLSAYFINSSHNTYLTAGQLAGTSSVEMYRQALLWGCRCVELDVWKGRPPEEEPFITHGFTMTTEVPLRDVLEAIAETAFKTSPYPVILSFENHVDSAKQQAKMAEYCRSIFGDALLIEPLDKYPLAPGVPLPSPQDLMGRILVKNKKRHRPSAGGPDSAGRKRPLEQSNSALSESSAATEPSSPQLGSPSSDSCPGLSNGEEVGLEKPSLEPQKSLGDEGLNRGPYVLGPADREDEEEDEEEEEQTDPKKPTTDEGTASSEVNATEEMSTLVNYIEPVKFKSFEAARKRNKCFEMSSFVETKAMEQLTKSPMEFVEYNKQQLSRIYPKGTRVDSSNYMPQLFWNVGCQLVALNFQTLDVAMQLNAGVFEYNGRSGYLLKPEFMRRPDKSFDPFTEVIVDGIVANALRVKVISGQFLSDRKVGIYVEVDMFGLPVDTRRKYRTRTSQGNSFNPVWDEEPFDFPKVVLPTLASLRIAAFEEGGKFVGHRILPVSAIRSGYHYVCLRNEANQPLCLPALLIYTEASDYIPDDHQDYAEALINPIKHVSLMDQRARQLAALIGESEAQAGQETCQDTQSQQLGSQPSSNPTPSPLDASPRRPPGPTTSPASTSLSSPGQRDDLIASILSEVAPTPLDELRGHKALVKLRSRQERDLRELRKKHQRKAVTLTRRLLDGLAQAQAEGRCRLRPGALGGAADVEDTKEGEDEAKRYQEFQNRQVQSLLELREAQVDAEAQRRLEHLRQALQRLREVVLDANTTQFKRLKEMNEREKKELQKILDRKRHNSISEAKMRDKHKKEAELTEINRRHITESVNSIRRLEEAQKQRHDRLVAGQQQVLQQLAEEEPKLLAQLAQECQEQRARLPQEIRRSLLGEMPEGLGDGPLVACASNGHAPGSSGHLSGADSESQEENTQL
KLK7 act conf – confirmation of human kallikrein-7 zymogen activators. shares compounds with KLK7 zymogen act. purified proKLK7, EDANS-DABCYL substrate fluorescence; scaled: vehicle 0, mature enzyme 100. activation, % at 7 µM. actives 68% (n = 3,200). AID 686949;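 active = activation, as change over the incubation, above the mean of all tested compounds plus 3 SD, cut at about 13% in these data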
EDANS-DABCYL int – optically interferes with EDANS-DABCYL signal, flagging KLK7 hits. shares compounds with KLK7 zymogen act. EDANS-DABCYL substrate fluorescence interference, no enzyme, 4 h; solvent 0%, active enzyme control 100%. activation, % at 7 µM. actives 80% (n = 3,200). AID 686952;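 active = activation above the all-compound mean plus 3 SD, ignoring values outside control-based bounds, cut at about 4.8% in these data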;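 note: value is the 4 h activation minus the activation read at time zero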
EDANS interf – counter-screen for kallikrein-7 activators: EDANS-DABCYL interference, dose response. actives 20% (n = 250). EC50, µM. EDANS-DABCYL peptide fluorescence interference, no enzyme. AID 720493. shares compounds with KLK7 zymogen act;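 active = compounds that raise the fluorescence signal in this interference counterscreen, with EC50 at or below 10 µM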;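 note: intact quenched peptide substrate alone read at 355 nm excitation and 520 nm emission; signal is fluorescence gain from T0 to T4 after four hours at room temperature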
* hit, by the source's call; i = inactive; . = no result given.

SMILES	PLCg1 inh	KLK7 zymogen act	Tn6 DDE FP	Tn7 DDE FP	NRP1-CendR mod	PLCb3 inh	KLK7 act conf	EDANS-DABCYL int	others
O=C(CSc1nc2c(c(=O)[nH]1)CCCC2)N1CCOCC1	-1.8	0.6	12.4	3.2	.	0.7	.	.
CCOC(=O)CNc1c(-c2ccc(F)cc2)nc2cnccn12	i	65.4*	3.9	2.5	-3.6	i	63.0*	64.6*
CNc1nc(N(C)C)nc(N(C)C)n1	0.9	-0.3	4.8	-1.1	7.8	6.1	.	.
COC(=O)[C@@]1(Cc2ccc(OC)cc2)[C@H]2c3cc(C(=O)N4CCCC4)n(Cc4ccc(OC)c(OC)c4)c3C[C@H]2CN1C(=O)c1ccccc1	2.6	0.0	-10.1	-9.9	.	-6.7	.	.
COC(=O)CC(=O)CSc1nc(C)cc(C)c1C#N	-26.4	20.4*	-0.6	-0.2	-1.8	-36.8	93.0*	91.3*
COc1cccc(CNC(=S)Nc2ccc3c(c2)c(=O)n(C)n3Cc2ccccc2)c1	-160.6	1.2	2.5	3.3	-11.4	-200.2	.	.
O=C(c1nc2nc(-c3cccs3)cc(C(F)(F)F)n2n1)N1CCN(Cc2ccccc2)CC1	i	26.4*	-6.9	6.3	12.2	i	-5.4	-9.3
CCCOC(=O)c1ccc(Oc2coc3c(CN(CC)CC)c(O)ccc3c2=O)cc1	i	59.7*	1.9	-1.0	-10.5	i	-64.7	47.6*
O=C(CN1CCN(c2ccccc2F)CC1)Nc1ccccc1F	3.5	-0.1	4.5	4.3	4.5	1.7	.	.
OC(c1ccccc1)(c1ccccc1)C1CCN(CCCNc2ccccc2Br)CC1	4.7	0.9	6.3	-5.6	.	2.4	.	.
CCOC(=O)N(C)[C@H]1C[C@H]2c3[nH]c4ccccc4c3CCN2C(=O)[C@H]1[C@H](C)O	i	50.2*	-4.5	0.7	.	i	8.2	5.9*
C=CCN1C(=O)[C@H](CC(=O)NCCCOCCCC)[C@@]2(C(=O)OCC)CCCC=C12	7.9	0.2	-4.7	0.1	.	3.2	.	.
CNc1cncc(-c2cccnc2)n1	i	67.2*	2.2	-7.2	2.3	i	75.8*	78.6*
COC(=O)c1ccccc1-c1ccc(C=O)o1	-1.8	2.7	-5.6	-2.3	-11.0	0.0	.	.
CCCc1cc(=O)oc2c(CN3CCCC3)c(O)c(Cl)cc12	i	69.9*	4.2	3.7	-0.2	i	64.0*	77.1*
COc1cccc(/C=C/C(=O)Nc2ccc(C(=O)Nc3cccc(S(N)(=O)=O)c3)cc2)c1OC	-260.0	76.9*	3.1	-0.7	-5.4	-417.9	79.0*	82.6*
O=C(NCc1ccc(OC(F)(F)F)cc1)C1CC2Cn3c(nc4ccccc43)C2N1Cc1ccccc1 (configuration not stated)	-1.4	-0.6	1.6	4.5	2.7	-0.1	.	.
Cc1ccccc1-c1c(C)oc2cc(O)ccc2c1=O	i	57.6*	-4.7	6.5	-15.5	i	71.4*	74.5*
O=C(NCC1CCCO1)[C@@H]1CSC2c3ccccc3C(=O)N21 (some centres not stated)	-2.5	0.3	-2.0	8.1	-5.9	-0.8	.	.
Nc1ccc(-c2nc3cc(N)ccc3s2)cc1	i	51.8*	-6.3	-3.1	-17.7	i	16.4*	66.7*
CCOC(=O)c1cc2c(=O)n3cccc(C)c3nc2n(Cc2ccco2)c1=NC(=O)c1ccccc1	i	24.3*	9.8	3.4	-53.4	i	36.6*	36.1*
CCOCCCn1c(=NC(C)=O)c(C#N)cc2c(=O)n3cccc(C)c3nc21	-142.2	11.6	2.6	-8.7	-5.9	-212.4	.	.
CCO[C@@H]1c2c(ccc3ccc(=O)oc23)OC(C)(C)[C@H]1O	-35.0	0.3	1.4	-13.7	-0.3	-54.5	.	.
